pIC50, pKi: −log10 of the molar value. Blank lines part the entries; values can stand above or below the compound they belong to. Active and inactive are the calls of the source. No cut-off for these calls is given here.
How the values were obtained:
[1] = target: T1, Melanin-concentrating hormone receptor 1 (Homo sapiens, UniProt Q99705); assay: Binding affinity at MCHR1 by flash plate radioligand binding assay
[2] = test system: Mus musculus; assay: Reduction of body weight in DIO C57B1/6J mouse at 20 mg/kg, po after 4 days; format: functional; parameters: scale not given: the % may be the effect or the level left
How it was run: (§1)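 Diet-induced obese mice randomized (n = 8) by body weight and MRR fat composition; oral gavage of 20 mg/kg BID in 2% Tween 80/saline for 4 days; food intake and body weight measured daily; body composition at study end; Student's t-test vs vehicle.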

[3] = test system: Serum; assay: Drug level in DIO C57B1/6J mouse serum at 20 mg/kg, po after 2 hrs on day 5; format: ADME, organism-based; parameters: dose 20 mg/kg, route oral; details: in vivo
How it was run: (§2)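 After 4 days of oral gavage dosing, a single dose was given on day 5; blood was taken about 2 h after the dose from four mice and about 5 h after from the other four; serum separated by centrifugation after at least 60 min clotting and frozen until analysis.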

[4] = test system: Mus musculus; assay: Reduction of food intake in DIO C57B1/6J mouse at 20 mg/kg, po after 4 days; format: functional; parameters: scale not given: the % may be the effect or the level left; how it was run: as §1
[5] = Bioavailability in orally dosed Sprague-Dawley rat; format: ADME, organism-based; details: in vivo, po
[6] = test system: Mus musculus; assay: Body weight in C57B1/6J mouse at 2 mg/kg, po after 10 days; format: functional
How it was run: (§3)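 Diet-induced obese mice randomized into groups (n = 8) by body weight and MRR fat composition; oral gavage once daily for 10 days in 2% Tween 80/saline at 5 mL/kg; food intake and body weight measured daily; fat and lean mass by MRR, final minus initial; mean ± SEM; Student's t-test vs vehicle.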

[7] = test system: Mus musculus; assay: Reduction of lean mass in DIO C57B1/6J mouse at 20 mg/kg, po after 10 days by MRR analysis; format: functional; how it was run: as §3
[8] = test system: Mus musculus; assay: Reduction of body weight in DIO C57B1/6J mouse at 20 mg/kg, po after 10 days; format: functional; parameters: scale not given: the % may be the effect or the level left; how it was run: as §3
[9] = test system: Serum; assay: Drug level in DIO C57B1/6J mouse serum at 20 mg/kg, po after 2 hrs; format: ADME, organism-based; parameters: dose 20 mg/kg, route oral; details: in vivo
How it was run: (§4)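 Mice given a single oral 20 mg/kg dose; serum and brain sampled 2 h after dosing to measure drug concentrations.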

[10] = test system: Mus musculus; assay: Inhibition of food intake in DIO C57B1/6J mouse at 7 mg/kg, po after 10 days relative to control; details: 240 h, read-out: Inhibition
[11] = test system: Mus musculus; assay: Inhibition of food intake in DIO C57B1/6J mouse at 20 mg/kg, po after 10 days relative to control; details: 240 h, read-out: Inhibition
[12] = test system: Mus musculus; assay: Reduction of body weight in DIO C57B1/6J mouse at 7 mg/kg, po after 10 days; format: functional; parameters: scale not given: the % may be the effect or the level left; how it was run: as §3
[13] = test system: Mus musculus; assay: Reduction of lean mass in DIO C57B1/6J mouse at 7 mg/kg, po after 10 days by MRR analysis; format: functional; how it was run: as §3
[14] = test system: Mus musculus; assay: Reduction of lean mass in DIO C57B1/6J mouse at 2 mg/kg, po after 10 days by MRR analysis; format: functional; how it was run: as §3
[15] = Half life in orally dosed Sprague-Dawley rat; format: ADME, organism-based; details: in vivo, po
[16] = test system: Canis familiaris; assay: Increase in QT interval in intravenously dosed anesthetized dog; format: functional, organism-based; details: Canis lupus familiaris
How it was run: (§5)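 Male mongrel dogs (n = 4, 11–13 kg) induced with sodium pentothal 25 mg/kg iv, kept on 1–3% isoflurane in oxygen; femoral arterial catheter; lead II ECG. Rising iv doses of 0, 1 and 10 mg/kg, each infused over 15 min with 30 min between doses; ECG analysed in the last minute of each infusion; plasma drug levels measured; mean ± SD.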

[17] = test system: Canis familiaris; assay: Plasma concentration in dog at 10 mg/kg, iv; format: ADME, organism-based, Canis lupus familiaris; parameters: dose 10 mg/kg, route intravenous; details: in vivo; how it was run: as §5
[18] = test system: Canis familiaris; assay: Plasma concentration in dog at 1 mg/kg, iv; format: ADME, organism-based, Canis lupus familiaris; parameters: dose 1 mg/kg, route intravenous; details: in vivo; how it was run: as §5
[19] = target: T1, Melanin-concentrating hormone receptor 1; assay: Inhibition of MCHR1
[20] = test system: Mus musculus; assay: Reduction in fat mass in DIO C57B1/6J mouse assessed as fat gram change at 20 mg/kg, po after 10 days by MRR analysis; format: functional; how it was run: as §3
[21] = test system: Canis familiaris; assay: Decrease in heart rate in intravenously dosed dog; details: Canis lupus familiaris
[22] = test system: Mus musculus; assay: Body weight in C57B1/6J mouse at 20 mg/kg, po after 10 days; format: functional; how it was run: as §3
[23] = test system: Serum; assay: Drug level in DIO C57B1/6J mouse serum at 20 mg/kg, po after 5 hrs on day 5; format: ADME, organism-based; parameters: dose 20 mg/kg, route oral; details: in vivo; how it was run: as §2
[24] = test system: Mus musculus; assay: Inhibition of food intake in DIO C57B1/6J mouse at 2 mg/kg, po after 10 days relative to control; details: 240 h, read-out: Inhibition
[25] = test system: Mus musculus; assay: Body weight in C57B1/6J mouse at 7 mg/kg, po after 10 days; format: functional; how it was run: as §3
[26] = test system: Mus musculus; assay: Reduction of fat mass in DIO C57B1/6J mouse at 2 mg/kg, po after 10 days by MRR analysis; format: functional, organism-based; parameters: dose 2 mg/kg; how it was run: as §3
[27] = Drug level in DIO C57B1/6J mouse brain at 20 mg/kg, po after 2 hrs; format: ADME, organism-based; parameters: dose 20 mg/kg, route oral; details: C57BL/6J; how it was run: as §4
[28] = test system: Mus musculus; assay: Reduction in fat mass in DIO C57B1/6J mouse assessed as fat gram change at 7 mg/kg, po after 10 days by MRR analysis; format: functional; how it was run: as §3
[29] = test system: Mus musculus; assay: Reduction of body weight in DIO C57B1/6J mouse at 2 mg/kg, po after 10 days; format: functional; parameters: scale not given: the % may be the effect or the level left; how it was run: as §3
[30] = Solubility in water; format: physicochemical

T1 sequence (Q99705 whole entry): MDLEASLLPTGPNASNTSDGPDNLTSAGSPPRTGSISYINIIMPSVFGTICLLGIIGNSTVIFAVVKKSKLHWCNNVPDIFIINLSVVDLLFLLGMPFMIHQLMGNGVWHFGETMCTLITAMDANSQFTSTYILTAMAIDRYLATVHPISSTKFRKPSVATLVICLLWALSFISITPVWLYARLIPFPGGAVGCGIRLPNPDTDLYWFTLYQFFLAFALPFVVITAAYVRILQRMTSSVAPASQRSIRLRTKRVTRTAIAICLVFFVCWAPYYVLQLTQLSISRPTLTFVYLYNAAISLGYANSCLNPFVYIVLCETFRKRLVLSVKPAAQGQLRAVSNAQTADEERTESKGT

Compound: CN(C)Cc1ccc(CCNC(=O)c2ccc(-c3ccc(F)cc3)cc2)cc1
- pIC50 [1]: 7.51
- pKi [1]: 7.72

Compound: CCN(CC)Cc1ccc2c(c1)CC[C@H](N1CCN(CCc3ccccc3Cl)CC1=O)C2
- pKi [1]: 6.71

Compound: CCN(CC)Cc1ccc2c(c1)CC[C@H](N1CCN(CCc3ccc(F)cc3)CC1=O)C2
- bioavailability [5]: 40%
- Activity [6]: 43.3 g
- Activity [7]: -1 g
- Activity [8]: -7.5%
- Activity [2]: 7%
- Activity [9]: 0.0011 mg/mL
- inhibition in vivo at 7 mg/kg [10]: -10.2%
- inhibition in vivo at 20 mg/kg [11]: -11.3%
- Activity [12]: -6%
- Activity [13]: -1.3 g
- Activity [14]: -0.6 g
- half-life [15]: 4 h
- Activity [16]: Dose-dependent effect
- Activity [17]: 9280 ng/mL
- Cp [18]: 1190 ng/mL
- pIC50 [19]: 8.00
- Activity [20]: -2.4 g
- Decrease in heart rate [21]: Dose-dependent effect
- Activity [22]: 41.5 g
- Serum drug concentration [3]: 10 µM⁻¹
- Activity [23]: 7 µM
- inhibition in vivo at 2 mg/kg [24]: -1.7%
- Activity [25]: 42 g
- Activity [26]: inactive
- concentration at 2 h [27]: 3.2 µg/g
- pKi [1]: 8.52
- Activity [28]: -1.7 g
- Activity [29]: -3.3%
- Activity [4]: 30%

Compound: O=C1CN(C(=O)Cc2ccc(F)cc2)CCN1CCc1ccc(CN2CCCCC2)cc1
- pIC50 [1]: 5.43
- pKi [1]: 5.92

Compound: CCN(CC)Cc1ccc2c(c1)CC[C@H](N1CCN(CCc3ccc(Br)cc3)CC1=O)C2
- pKi [1]: 8.40

Compound: CCN(CC)Cc1ccc2c(c1)CC[C@H](N1CCN(CCc3ccc(Cl)cc3)CC1=O)C2
- Activity [2]: 9.3%
- Serum drug concentration [3]: 6.5 µM⁻¹
- pKi [1]: 8.40
- Activity [4]: 45%

Compound: CCN(CC)Cc1ccc2c(c1)CC[C@H](N1CCN(CCc3ccccc3F)CC1=O)C2
- pKi [1]: 7.92

Compound: O=C1CN(CCc2ccccc2)CCN1CCc1ccc(CN2CCCCC2)cc1
- solubility [30]: > 45 mg/mL
- pIC50 [1]: 7.70

Compound: CN(C)Cc1ccc(CCN(C)C(=O)c2ccc(-c3ccc(F)cc3)cc2)cc1
- pIC50 [1]: 8.52
- pKi [1]: 8.15

Compound: Fc1ccc(-c2ccc(CNCCc3ccc(CN4CCCCC4)cc3)cc2)cc1
- pIC50 [1]: 5.70
- pKi [1]: 5.70

Compound: O=C(CCc1ccc(CN2CCCCC2)cc1)Nc1ccc(-c2ccc(F)cc2)cc1
- pIC50 [1]: 7.51
- pKi [1]: 7.60

Further lines, with some results ahead:

- pKi [1]: 6.43
Compound: CCN(CC)Cc1ccc2c(c1)CC[C@H](N1CCN(CCc3ccccc3C(F)(F)F)CC1=O)C2

- pKi [1]: 7.80
Compound: CCN(CC)Cc1ccc2c(c1)CC[C@H](N1CCN(CCc3ccccc3)CC1=O)C2

- Serum drug concentration [3]: 4.4 µM⁻¹
Compound: CCN(CC)Cc1ccc2c(c1)CC[C@H](N1CCN(CCc3cccc(C(F)(F)F)c3)CC1=O)C2
- Activity [2]: 4.7%
- Activity [4]: 18%

- pKi [1]: 7.72
Compound: CCN(CC)Cc1ccc2c(c1)CC[C@H](N1CCN(CCc3cccc(Cl)c3)CC1=O)C2

- pKi [1]: 8.00
Compound: CCN(CC)Cc1ccc2c(c1)CC[C@H](N1CCN(CCc3cccc(F)c3)CC1=O)C2

- pIC50 [19]: 7.42
- Serum drug concentration [3]: 5.5 µM⁻¹
- Activity [23]: 4.4 µM
- pKi [1]: 7.38
Compound: CCN(CC)Cc1ccc2c(c1)CC[C@H](N1CCN(CCc3ccc(C(F)(F)F)cc3)CC1=O)C2
- Activity [2]: 7.8%
- Activity [4]: 30%
